# Shown are actives, neighbours in structure and some others; about 3% of the full set was active somewhere.
# SENP8 block-1 – SENP8 (human) protease inhibition; recombinant SENP8, Nedd8 substrate fluorescence; inhibition, % at 20 µM; Q96LD8; actives 0.64% (n = 360,000); in the data active = inhibition mostly above about 40%, no sharp cut-off; inactive = mostly below about 27%
# SENP6 block – blocks the human protease SENP6; inhibition, % at 10 µM; actives 1.8% (n = 330,000); Q9GZR1; Recombinant SENP6 catalytic domain, aminoluciferin luminescence;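 active = inhibition above about 50% at the single tested dose, limit read from the data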;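 note: plate controls were DMSO wells with enzyme for no effect and DMSO wells lacking enzyme for full effect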
# SENP7 inh – blocks the human protease SENP7; AID 434973; inhibition, % at 5 µM; recombinant SENP7, Z-RLRGG-aminoluciferin luminescence, 40 min; Q9BQF6; actives 1.5% (n = 330,000);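 active = inhibition above about 50% at the single test dose, limit read from the data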;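 note: plate controls were DMSO with enzyme for no effect and no enzyme buffer wells for full effect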
# Target sequence (Q9BQF6 706-1050 limits assumed): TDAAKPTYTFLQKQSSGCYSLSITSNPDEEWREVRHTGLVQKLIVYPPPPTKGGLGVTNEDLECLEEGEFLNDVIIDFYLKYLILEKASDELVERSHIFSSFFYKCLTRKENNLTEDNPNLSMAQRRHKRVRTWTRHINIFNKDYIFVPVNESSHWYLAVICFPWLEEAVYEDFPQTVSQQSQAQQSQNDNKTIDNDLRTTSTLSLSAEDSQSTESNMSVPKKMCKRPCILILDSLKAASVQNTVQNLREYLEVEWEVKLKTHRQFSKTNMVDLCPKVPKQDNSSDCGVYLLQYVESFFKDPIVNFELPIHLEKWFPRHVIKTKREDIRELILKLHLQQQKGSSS
# SENP8 block-2 – blocks the human protease SENP8 | Q96LD8 | purified SENP8, Z-RLRGG-aminoluciferin cleavage, luminescence | inhibition, % at 10 µM | actives 1.2% (n = 330,000) | AID 2540; in the data active = inhibition above about 50%
# Apaf-1 inh – human Apaf-1 inhibition. O14727. reconstituted apoptosome caspase-3 activity, DEVD-Rh110 fluorescence. inhibition, % at 20 µM. actives 0.71% (n = 330,000). AID 489030; active = inhibition of at least 40% at 20 µM;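 note: plate controls were DMSO wells for no effect and DEVD-CHO caspase inhibitor wells for full effect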
#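 Material: cell-free apoptosome with Apaf-1, procaspase-3 and caspase-9; Buffer or medium: Hepes pH 7.5 with detergent and BSA; Reagent: cytochrome c trigger plus (Z-DEVD)2-Rh110 caspase-3 substrate; Times: compound with Apaf-1, dATP, procaspase-3 30 min, then 50 min reaction, room temperature; Technique: Rh110 fluorescence intensity.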
# UBC13 polyUb – human UBC13 polyubiquitination inhibition | P61088 | actives 0.47% (n = 330,000) | UBC13 polyubiquitin chain formation, TR-FRET | inhibition, % at 20 µM; in the data active = inhibition above about 45%, passing the limit was not always enough; inconclusive = no clear call, values can overlap the other calls
# Target sequence (P61088 whole entry, looked up): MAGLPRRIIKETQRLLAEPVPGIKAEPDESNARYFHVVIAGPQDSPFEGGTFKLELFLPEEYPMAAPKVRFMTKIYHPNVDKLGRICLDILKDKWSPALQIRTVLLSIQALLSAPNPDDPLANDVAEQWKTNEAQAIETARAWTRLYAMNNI
# Active calls of the source: *; i = inactive; ? = inconclusive; . = no result given.
SMILES,SENP8 block-1,SENP6 block,SENP7 inh,SENP8 block-2,Apaf-1 inh,UBC13 polyUb
CCCCCCOC(=O)C[N+](C)(C)CCOC1CC2CCC1(C)C2(C)C (stereo not given),1.3,-9.0,6.9,-10.1,52.4*,54.5*
Nc1ccc(Oc2ccc3nc(-c4ccccc4)c(-c4ccc([N+](=O)[O-])cc4)nc3c2)cc1,43.4*,-9.1,11.1,-5.8,2.6,-29.2
COc1ccc(C(C(=O)NC2CCCC2)N(C(=O)c2snc(C(N)=O)c2N)c2cccc(O)c2)cc1 (stereo not given),-331.0,-26.2,-0.7,-0.7,8.3,6.8
COc1cc(/C=C2/C(=O)NN(c3ccc(C)c(Cl)c3)C2=O)cc([N+](=O)[O-])c1O,49.5*,0.8,3.5,3.3,14.8,-133.5
O=C(CC(Nc1ccccc1)C(=O)O)c1ccccc1 (stereo not given),-31.6,79.5*,10.5,53.8*,-1.2,0.1
CCOc1cc(-n2cnnn2)c(OCC)cc1NC(=O)c1cnccn1,-110.9,-5.1,-0.4,-0.8,-18.1,-3.1
O=C(/C=C/c1ccc([N+](=O)[O-])cc1)/C=C/c1ccco1,17.7,-54.6,5.3,-3.1,42.6*,2.8
CCCCC(=O)OCC(=O)C1(O)Cc2c(O)c3c(c(O)c2C(OC2CC(NC(=O)C(F)(F)F)C(O)C(C)O2)C1)C(=O)c1c(OC)cccc1C3=O (stereo not given),45.3*,.,.,.,.,.
CC1(C(=O)NCCc2ccccc2)Cc2c(-c3ccc(C(N)=O)cc3)ccnc2O1 (stereo not given),2.1,.,.,.,.,.
CC1=NN(c2ccc(C)cc2)C(=O)/C1=C\C=C\c1ccccc1,10.6,-2.3,-7.2,-13.0,22.2,-40.5
Cc1[nH]n(-c2ccccc2)c(=O)c1N=Nc1ccccc1O,40.2*,15.5,-9.1,-6.3,18.1,-128.7
CC(=O)Nc1nc(C)c(-c2csc(Nc3ccccn3)n2)s1,-305.9,87.3*,79.3*,74.0*,5.3,1.2
O=C1NCCCC2c3cc(O)c4ccccc4c3OC12N1CCCCC1 (stereo not given),.,71.1*,35.9,62.8*,93.0*,-35.8
COc1cc(OC)cc(C(=O)Nc2ccc3c(c2)CCCN3C(=O)c2cccs2)c1,16.4,24.3,5.5,-8.1,15.0,-1.4
Nc1ncnc2c1ncn2C1OCC(O)C1O (stereo not given),10.1,.,.,.,.,.
O=C(CN1C2=NCCCN2c2ccccc21)c1ccc(Br)s1,40.6*,-5.9,-0.5,-11.5,9.0,-1.9
CC1(Oc2ccccc2-c2ccno2)CCN(Cc2csc3ccccc23)C1 (stereo not given),6.4,.,.,.,.,.
O=C1/C(=C/C=C/c2ccco2)SC(=S)N1c1ccc(O)cc1,46.4*,-52.7,8.8,4.2,12.4,44.6
CC1=NN(Cc2ccccc2)C(=O)/C1=C\c1ccc(N(C)C)cc1,40.0*,1.3,8.3,7.2,-0.7,i
NC1=C(Br)C(=O)c2ncccc2C1=O,96.5*,.,.,.,.,.
CC1=NN(c2ccccc2)C(=O)C1=Cc1ccccc1,49.5*,.,.,.,.,.
O=C(O)COc1ccccc1/C=N/NC(=O)CSc1nnc(SCc2ccccc2)s1,21.6,56.2*,14.0,24.4,-14.7,11.3
COc1ccc(CNC(=O)C2CCN(S(=O)(=O)N3CCC(C)CC3)CC2)c(OC)c1,17.9,.,.,.,.,.
CCCSC1=N/C(=C\c2ccc([N+](=O)[O-])o2)C(=O)S1,32.0,.,.,.,.,.
CCOc1cc(N2CCOCC2)c(OCC)cc1NC(=O)c1cnccn1,32.1*,-6.0,6.8,-9.4,4.7,-5.0
SMILES,SENP8 block-1,SENP6 block,SENP7 inh,SENP8 block-2,Apaf-1 inh,UBC13 polyUb
COc1ccc2c(c1)CC/C2=N\OC(=O)c1ccccc1OC,25.0,68.5*,67.2*,42.1,2.5,6.3
COc1ccc(Cc2c3cc(OC)c(OC)cc3cc[n+]2C)cc1OC,59.9*,20.3,-5.8,13.7,17.0,-12.2
O=C1NN(c2cccc(Br)c2)C(=O)/C1=C/c1ccc(-c2cc([N+](=O)[O-])ccc2O)o1,51.3*,15.6,6.4,10.9,14.8,-112.4
CCCCC(=Nc1ccc(N)cc1)C1=C(O)C(C(=O)OC)C(C)(C)CC1=O (stereo not given),54.1*,13.7,6.4,-2.2,61.6*,-28.6
COc1ccc(CNC(=O)CC23CC4CC(CC(C4)C2)C3)cc1OC,3.2,-3.8,5.1,4.0,-1.9,4.5
CCCN1CCN(C(=O)c2ccccc2-c2nc3ccccc3s2)CC1,-4.1,0.1,-7.3,-2.5,9.9,-3.2
C/C(=N/Nc1ccc(C(=O)c2c(C)cc3ccccn23)cc1[N+](=O)[O-])c1ccc(O)cc1,50.2*,.,.,.,.,.
Cc1ccccc1/C=C1\Oc2ccccc2C1=O,-26.8,78.5*,51.1*,62.9*,9.0,15.4
O=C(Cc1nc(=O)c2ccccc2s1)Nc1ccccc1,-137.4,46.3,92.0*,1.9,6.3,-7.0
CCc1ccc(OCC(=O)NNC(=S)NC(=O)C2CC2)c(Br)c1,-2.0,5.1,12.3,-6.2,-8.0,72.5*
Cc1ccc(C(=O)Nc2ccc(NC(=O)c3ccc(C)o3)cc2)o1,-9.7,18.4,-3.9,0.8,-2.6,-3.9
Cn1c(NCc2cc(Br)ccc2O)nc2ccccc21,-2.6,-20.3,-12.1,-11.0,7.9,21.6
COc1ccc2nc3cc(Cl)ccc3c(Nc3cc(CN4CCCC4)c(O)c(CN4CCCC4)c3)c2n1,-72.8,1.6,-7.3,-3.0,62.4*,-88.5
CC1(C(=O)NS(=O)(=O)C2CC2)CCCN(C(=O)Cc2ccc(F)cc2)C1 (stereo not given),16.3,.,.,.,.,.
C/C=C/c1ccc(OCCCCn2cncn2)c(OC)c1,2.5,-5.5,-1.4,7.2,-2.3,7.7
CCCS(=O)(=O)NC(=O)C1(C)CCCN(C(=O)C(C)(C)Oc2ccc(Cl)cc2)C1 (stereo not given),19.4,.,.,.,.,.
Cn1cc(/C=C2\SC(=O)N(c3ccc(O)cc3)C2=O)c2ccccc21,8.7,63.7*,0.9,-11.3,-10.5,-13.8
CC(=O)N(C)C1=C(N2CCOCC2)C(=O)c2ccccc2C1=O,33.2,47.8,31.1,35.2,64.8*,-125.2
COc1ccc(C(C)NC(=O)C2CCN(CCOc3ccc(Cl)cc3Cl)CC2)cc1OC (stereo not given),19.1,.,.,.,.,.
N#Cc1ccc(OCc2ccc(C(=O)O)o2)cc1,6.2,23.7,16.6,12.4,5.7,2.1
CC1(C(=O)Nc2ccc(Cl)c(Cl)c2)CCN1C(=O)CCC1CCCC1 (stereo not given),7.7,.,.,.,.,.
Cc1ncc(CO)c(/C=N/NC(=S)Nc2ccc(F)cc2)c1O,-324.1,-2.1,4.2,-0.8,-3.6,43.0
C#CCOCCOCCOCCNc1nc(N2CCN(C(=O)C([C@@H](C)O)n3cc([C@@H](N)CCCCN)nn3)CC2)nc(N2CCN(C(=O)[C@H](CCC(=O)O)n3cc([C@@H](N)[C@H](C)CC)nn3)CC2)n1 (stereo not given in full),14.5,14.6,7.3,-2.1,-0.8,12.9
O=C(OCc1ccc(Cl)c(Cl)c1)c1cccnc1Cl,11.7,37.0,2.9,7.2,14.1,4.4
C#CCOCCOCCOCCNc1nc(N2CCN(C(=O)C(Cc3ccc(O)cc3)n3cc(C(N)CC(C)C)nn3)CC2)nc(N2CCN(C(=O)C(Cc3cc4ccccc4[nH]3)n3cc(C(N)C(C)CC)nn3)CC2)n1 (stereo not given),.,0.7,-7.0,-6.8,20.1,76.7*

# Screening results from PubChem.
